Compound activity (PubChem BioAssay)
Only some compounds are listed: those with a hit (about 2.5% of all), similar ones and a draw of the others.
HGIII-sPLA2 inh = Inhibits HGIII-sPLA2 liposome hydrolysis, primary screen; QFRET BODIPY PC-A2 liposome hydrolysis, fluorescence; AID 743126; actives 0.56% (n = 370,000); inhibition, % at 12.2 µM;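 active = inhibition above mean plus 3 SD of compounds lying within the high and low control bounds, cut at about 19% in these data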;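 note: 0% = median of test compound wells and 100% = no enzyme DMSO wells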
A1 inh = inhibitors of the anti-apoptotic protein A1, read as caspase activation. MEF A1-2A-BIM cells, Caspase-Glo 3/7 luminescence, 3 h; percent of clofoctol response, vehicle zero. caspase activation, % (test concentration not listed). actives 0.066% (n = 330,000);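 active = over half of replicate activation scores above 10%, or exactly half above 10 with the replicate mean above 10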
MC4R antagonist = human MC4R antagonism in cAMP assay; MC4R-expressing cells, MTII-stimulated cAMP, LANCE TR-FRET; inhibition, % at 6.5 µM; actives 0.48% (n = 360,000); P32245; AID 540295;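 active = inhibition above its plate's cutoff, the mean of tested wells on that plate plus 3 SD, cut at about 29% in these data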;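 note: 0% = Melanotan II alone and 100% = Melanotan II plus saturating MCL0020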
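Assay system: human MC4R-expressing U2OS cells; reagent: Melanotan II stimulation of cells; dosing: 6.5 µM single dose; timing: compound 30 min, challenge 1 h, detection 1 h; signal: TR-FRET cAMP assay; replicates: one well per compound, no replicates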
NTR1 ag = agonists of human neurotensin receptor NTR1. P30989. NTR1-U2OS beta-arrestin-GFP spot imaging, agonist mode. activation, % at 20 µM. actives 0.17% (n = 330,000). AID 493036;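 active = activation at or above 40% of the spot to cytoplasm intensity ratio, with at least 20 cells analyzed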;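 note: 0% = DMSO without peptide and 100% = 100 nM NTR1 peptide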
Target sequence (P30989 whole entry, looked up): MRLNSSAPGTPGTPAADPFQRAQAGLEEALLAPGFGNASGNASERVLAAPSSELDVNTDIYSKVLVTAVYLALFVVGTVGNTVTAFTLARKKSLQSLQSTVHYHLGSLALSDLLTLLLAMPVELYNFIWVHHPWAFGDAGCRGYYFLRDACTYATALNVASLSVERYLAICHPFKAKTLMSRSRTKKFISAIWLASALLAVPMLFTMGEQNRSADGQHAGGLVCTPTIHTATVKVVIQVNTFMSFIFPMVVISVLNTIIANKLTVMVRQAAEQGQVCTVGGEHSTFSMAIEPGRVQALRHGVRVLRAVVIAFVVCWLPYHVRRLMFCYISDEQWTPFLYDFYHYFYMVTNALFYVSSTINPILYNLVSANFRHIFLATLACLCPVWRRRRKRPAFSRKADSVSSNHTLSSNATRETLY
Granule exo inh = lytic granule exocytosis inhibition. actives 0.66% (n = 360,000). AID 651702. inhibition, % at 10 µM. TALL-104 LAMP-1 surface exposure, flow cytometry; cells stimulated with thapsigargin and PMA;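 active = inhibition above about 55%, limit read from the data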
MC4R barr agon = human MC4R agonism via beta-arrestin | P32245 | U2OS MC4R beta-arrestin complementation, luminescence; percent of melanotan II response, DMSO zero | activation, % at 8.9 µM | actives 0.98% (n = 360,000);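 active = activation above a per-plate cutoff, the mean activation of sample wells on that plate plus 3 SD, cut at about 8% in these data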
Exocytosis CP01 = lytic granule exocytosis inhibition. TALL-104 cells, LAMP-1 externalization, flow cytometry; stimulated with PMA plus thapsigargin. actives 11% (n = 1,500). shares compounds with Granule exo inh. inhibition, % at 10 µM; in the data active = inhibition above about 60%;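 note: 0% = stimulated vehicle wells and 100% = unstimulated wells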
* hit, by the source's call; ! = a repeat was not active.

For O=C(N[C@H](C(=O)N1CCC[C@H]1C(=O)NCCc1ccccc1Cl)C1CCCCC1)c1cccs1 the results were HGIII-sPLA2 inh -13.
For CCOc1cccc(CN2CCCC(N3CCN(c4cccc(Cl)c4)CC3)C2)c1O (stereo unspecified) the results were HGIII-sPLA2 inh -4, A1 inh 0, MC4R antagonist 2, NTR1 ag 1, Granule exo inh 66*, MC4R barr agon 0 and Exocytosis CP01 -10.
COc1ccc(CCNCc2ccc(OCc3ccccc3)cc2)cc1 was read as HGIII-sPLA2 inh 8, A1 inh -1, MC4R antagonist 5, NTR1 ag -1, Granule exo inh 85*, MC4R barr agon 2 and Exocytosis CP01 57.
For O=C(c1ccco1)N1CCN(c2ncnc3sc4c(c23)CCC4)CC1 the results were HGIII-sPLA2 inh -8, A1 inh 0, MC4R antagonist 0, NTR1 ag 4, Granule exo inh 0 and MC4R barr agon 0.
For CCCn1c(C(C)Nc2nc(-c3cccc(Br)c3)cs2)nc2ccccc21 (stereo unspecified) the results were HGIII-sPLA2 inh -14, A1 inh 0, MC4R antagonist 6, NTR1 ag 8, Granule exo inh -1 and MC4R barr agon 0.
`Cc1cccc(CN2CCc3c([nH]c4ccccc34)C2CC(C)C)n1` (stereo unspecified) gave HGIII-sPLA2 inh -1, A1 inh 0, MC4R antagonist 2, NTR1 ag 6, Granule exo inh 63*, MC4R barr agon 0 and Exocytosis CP01 -3.
`Cc1cccc2c1N(CCOc1ccc(C(C)(C)C)cc1)C(=O)C2=O` gave HGIII-sPLA2 inh 8, A1 inh 2, MC4R antagonist -22, NTR1 ag 12, Granule exo inh 10 and MC4R barr agon -4.
For Cc1ccc(C)c(S(=O)(=O)Nc2ccc(O)cc2)c1 the results were HGIII-sPLA2 inh -10, A1 inh 1, MC4R antagonist 1, NTR1 ag 0, Granule exo inh 0 and MC4R barr agon -1.
CCN1CCN(Cc2ccc(NC(=O)c3cc(NC(=O)c4nccnc4N)cc(OC)c3)cc2C(F)(F)F)CC1 was read as HGIII-sPLA2 inh -9, A1 inh -1, MC4R antagonist -1, NTR1 ag 15, Granule exo inh 3 and MC4R barr agon 0.
Screening O=[N+]([O-])c1cnc2ccccc2c1Sc1ccccc1 returned HGIII-sPLA2 inh 6.
Screening O=C(NC(=S)N1CCN(c2c(Cl)cccc2[N+](=O)[O-])CC1)c1cccs1 returned HGIII-sPLA2 inh 17, A1 inh 0, MC4R antagonist -6, NTR1 ag 0, Granule exo inh 0 and MC4R barr agon -4.
`Cn1c(CNc2ccccc2F)nc2ccccc21` gave HGIII-sPLA2 inh 2.
`Cc1ccc(Nc2cc(C)c(O)c(C)c2)cc1` gave HGIII-sPLA2 inh 5, A1 inh 0, MC4R antagonist 3, NTR1 ag 0, Granule exo inh 67*, MC4R barr agon -2 and Exocytosis CP01 19.
Screening CCC[C@H]1[C@@H](NC(=O)c2cccc(N(C)C)c2)CC[C@@]23CCCN2C(=O)CCC[C@@H]13 returned HGIII-sPLA2 inh 4.
For c1ccc(CN2CCN(C3CCCSc4ccccc43)CC2)cc1 (stereo unspecified) the results were HGIII-sPLA2 inh 1, A1 inh 2, MC4R antagonist -3, NTR1 ag 2, Granule exo inh 60*, MC4R barr agon 3 and Exocytosis CP01 -13.
`CCOC(=O)CCCNC(=O)CCNC(=O)c1ccc(OCC(C)C)cc1` gave HGIII-sPLA2 inh 3, A1 inh -1, MC4R antagonist 14, NTR1 ag -1, Granule exo inh 5 and MC4R barr agon -1.
`CCN(Cc1ccc(OC)c(COC)c1)CC1CCCN(CCc2cccc(F)c2)C1` (stereo unspecified) gave HGIII-sPLA2 inh -10, A1 inh 0, MC4R antagonist 14, NTR1 ag 0, Granule exo inh 68*, MC4R barr agon 1 and Exocytosis CP01 -12.
O=C(CNC(=O)C12CC3CC(CC(C3)C1)C2)NCc1ccccc1 was read as HGIII-sPLA2 inh 7, A1 inh 0, MC4R antagonist 3, NTR1 ag 1, Granule exo inh -1 and MC4R barr agon 0.
CCCCCc1cc(=O)oc2c(C(CCN3CCCC3)c3cc(OC)c(OC)c(OC)c3)c(OC)cc(OC)c12 (stereo unspecified) was read as HGIII-sPLA2 inh -18, A1 inh -1, MC4R antagonist 15, NTR1 ag 37, Granule exo inh -5 and MC4R barr agon 2.
For CCCCC1(C2CCCC2)NC(=O)NC1=O (stereo unspecified) the results were HGIII-sPLA2 inh -5, MC4R antagonist 4, Granule exo inh 3 and MC4R barr agon -2.
For O=P(c1ccccc1)(c1ccccc1)C(O)c1ccc(Br)cc1 (stereo unspecified) the results were HGIII-sPLA2 inh -5, A1 inh 0, MC4R antagonist 7, NTR1 ag 4, Granule exo inh 60*, MC4R barr agon 1 and Exocytosis CP01 -12.
Screening CCCCCC/C=C/c1ccc(OC)c([C@H]2[C@H]3C=CC[C@@H](C)[C@@H]3C(=O)N2Cc2ccccc2)c1 returned HGIII-sPLA2 inh 5, A1 inh 1, MC4R antagonist 6, NTR1 ag -2, Granule exo inh 67*, MC4R barr agon -2 and Exocytosis CP01 -3.
C#CCN1CC(N(C)CCOC(=O)c2ccc([N+](=O)[O-])cc2)CS1(=O)=O (stereo unspecified) was read as HGIII-sPLA2 inh -4.
Screening CN(C)c1ccc(/C=N/NC(=O)CNC(=O)c2ccc3c(c2)OCCO3)cc1 returned HGIII-sPLA2 inh 3, A1 inh 0, MC4R antagonist -3, NTR1 ag 0, Granule exo inh -2 and MC4R barr agon -3.
COc1ccc(Cc2c(C3CCCCC3)nc3ccc(C)cn23)c(C)c1 was read as HGIII-sPLA2 inh 5.
For Cc1cc(N2CCN(c3ncccn3)CC2)nc2c(C)cccc12 the results were HGIII-sPLA2 inh 0, A1 inh 1, MC4R antagonist -5, NTR1 ag 14, Granule exo inh 72*, MC4R barr agon 3 and Exocytosis CP01 -14.
